Measured values published in article PMC9350900 (ACS chemical neuroscience, 2021).
Where two headings read alike, the source gives them in different places.

What was measured:
[1] = Dynamic PET imaging in wild-type mice; format: in vivo, mouse; conditions: wt male mice
Method in brief: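 Three male C57BL/6 mice (7.5 months, 29–32 g) given an i.v. bolus of the [18F] tracer (9.1 ± 1.1 MBq; Am 18 ± 10 GBq/μmol). 60-min dynamic PET/MRI in 33 frames, FBP reconstruction. Decay-corrected, no attenuation or scatter correction. Whole-brain TAC via MR template atlas; SUV = regional radioactivity normalised to injected activity and body weight.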

[2] = Dynamic PET imaging in healthy rats; format: in vivo, rat
Method in brief: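 Two healthy Sprague-Dawley rats, 3 months old (male 358 g, female 241 g), injected i.v. with 15.5 and 16.5 MBq of the [18F] tracer (Am 19 and 8 GBq/μmol). 120-min dynamic PET/MRI in 39 frames, FBP with Hann filter. Decay-corrected, without attenuation or scatter correction. Whole-brain TAC from MR template atlas; SUV normalised to injected activity and body weight.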

[3] = Baseline dynamic PET imaging in non-human primate; format: in vivo, rhesus monkey (Macaca mulatta); conditions: rhesus monkey, i.v. 185 MBq
Method in brief: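 Rhesus monkey sedated with ketamine (15 mg/kg i.m.) plus glycopyrrolate (0.01 mg/kg i.m.), intubated, and kept under isoflurane (0.5–2.0%) in 40% oxygen/air. CT scan for attenuation correction. The [18F] tracer (185 MBq, <1.0 microgram mass) was given as a slow i.v. bolus (~20 s) with saline flush. Dynamic 90-min scan in 27 frames, FBP-reconstructed with full corrections. Whole-brain ROI time-activity curve in SUV.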

[4] = Radiometabolite analysis of blood samples in non-human primate; format: in vivo, rhesus monkey (Macaca mulatta); conditions: rhesus monkey blood, 10 min
Method in brief: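 Anesthetised rhesus monkey given 185 MBq of the [18F] tracer as an i.v. bolus. Venous blood (~3 mL) drawn via saphenous catheter at 2, 10, 30, 45 and 90 min post-injection. Samples analysed by radio-HPLC for radiolabelled metabolites and the time-varying fraction of unmetabolized parent tracer.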

[5] = Lipophilicity by shake-flask method; format: physicochemical; conditions: 1-octanol
[6] = format: in vitro ADME; conditions: human
[7] = format: in vitro ADME; conditions: rat
[8] = target: T1, melatonin binding site (MT3 (ML2)) on quinone dehydrogenase 2 (Mesocricetus auratus, UniProt A0ABM2YAB8); assay: Off-target selectivity screen; conditions: 1.0 μM, specific radioligand
T1 sequence (A0ABM2YAB8 1-231): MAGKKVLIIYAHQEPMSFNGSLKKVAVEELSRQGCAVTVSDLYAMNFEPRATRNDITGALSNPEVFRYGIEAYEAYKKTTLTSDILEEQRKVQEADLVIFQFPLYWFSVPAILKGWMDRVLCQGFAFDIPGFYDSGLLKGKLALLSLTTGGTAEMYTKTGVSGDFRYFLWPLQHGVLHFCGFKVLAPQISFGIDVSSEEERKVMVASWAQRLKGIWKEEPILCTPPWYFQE

[9] = system: 93 CNS receptors and enzymes, including MAO-A and MAO-B; assay: Off-target selectivity screen; format: binding; conditions: 93 proteins including MAO-A and MAO-B, 1.0 μM
[10] = target: P-glycoprotein (Homo sapiens, UniProt P08183); conditions: MDCK-MDR1
[11] = human
[12] = rat

P-glycoprotein, sequence (P08183 whole entry): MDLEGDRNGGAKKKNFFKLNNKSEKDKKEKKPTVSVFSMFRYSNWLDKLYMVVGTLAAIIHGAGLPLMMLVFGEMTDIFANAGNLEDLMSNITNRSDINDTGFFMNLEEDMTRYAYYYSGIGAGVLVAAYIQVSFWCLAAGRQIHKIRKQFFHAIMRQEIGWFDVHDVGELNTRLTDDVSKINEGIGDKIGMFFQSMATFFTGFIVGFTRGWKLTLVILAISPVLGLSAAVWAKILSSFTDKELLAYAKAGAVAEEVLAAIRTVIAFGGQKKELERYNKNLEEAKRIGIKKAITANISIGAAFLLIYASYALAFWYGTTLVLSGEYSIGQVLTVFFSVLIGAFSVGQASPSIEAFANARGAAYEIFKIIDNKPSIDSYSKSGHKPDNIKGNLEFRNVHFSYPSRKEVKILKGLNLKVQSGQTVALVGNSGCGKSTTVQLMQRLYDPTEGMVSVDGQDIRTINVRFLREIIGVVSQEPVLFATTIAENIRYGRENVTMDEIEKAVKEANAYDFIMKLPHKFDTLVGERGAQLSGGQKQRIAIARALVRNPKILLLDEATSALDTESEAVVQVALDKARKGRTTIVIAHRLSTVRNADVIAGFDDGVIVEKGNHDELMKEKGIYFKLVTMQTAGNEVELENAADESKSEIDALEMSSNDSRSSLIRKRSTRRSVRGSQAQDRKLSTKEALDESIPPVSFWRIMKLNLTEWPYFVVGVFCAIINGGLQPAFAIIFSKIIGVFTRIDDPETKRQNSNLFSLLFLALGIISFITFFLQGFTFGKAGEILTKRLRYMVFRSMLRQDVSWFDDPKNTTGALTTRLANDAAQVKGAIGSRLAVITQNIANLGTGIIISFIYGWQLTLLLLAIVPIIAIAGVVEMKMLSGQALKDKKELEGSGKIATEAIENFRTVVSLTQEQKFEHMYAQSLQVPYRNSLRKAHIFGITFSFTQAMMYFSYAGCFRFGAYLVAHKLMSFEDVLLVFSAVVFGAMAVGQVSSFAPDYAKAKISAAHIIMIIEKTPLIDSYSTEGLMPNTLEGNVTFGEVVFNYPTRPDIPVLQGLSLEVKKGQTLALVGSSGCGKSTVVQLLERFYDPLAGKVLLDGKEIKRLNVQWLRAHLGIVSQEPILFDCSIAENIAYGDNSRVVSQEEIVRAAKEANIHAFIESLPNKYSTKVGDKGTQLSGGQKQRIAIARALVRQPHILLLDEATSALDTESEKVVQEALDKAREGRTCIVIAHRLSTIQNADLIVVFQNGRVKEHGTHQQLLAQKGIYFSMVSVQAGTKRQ

Row | SMILES | maximum radioactivity in whole brain ([1]; i.v. bolus 9.1 ± 1.1 MBq) | whole brain radioactivity after 30 min ([1]; i.v., after 30 min) | maximum radioactivity in whole brain ([2]; i.v. 15.5 and 16.5 MBq) | whole brain radioactivity after 30 min ([2]; i.v., after 30 min) | peak brain activity [3] | time to peak brain activity [3] | brain activity after 25 min ([3]; after 25 min) | fraction of unmetabolized parent [4] | logD7.4 [5] | stability in liver microsomes [6] | stability in liver microsomes [7] | interaction with off-target [8] | affinity for off-targets [9] | efflux ratio (B-A/A-B) [10] | free fraction in blood plasma [11] | free fraction in blood plasma [12]
1 | OCC1CCN(c2ccc(-c3cc4cc(O)ccc4[nH]3)c([18F])n2)CC1 [[^18F]CBD-2115] | 0.66 SUV | below 0.1 SUV | 0.5 SUV | below 0.1 SUV | 0.65 SUV | ≤ 2 min | below 0.2 SUV | 45% | 2.99 ± 0.15 |  |  |  |  |  |  | 
2 | OCC1CCN(c2ccc(-c3cc4cc(O)ccc4[nH]3)c(F)n2)CC1 [CBD-2115] |  |  |  |  |  |  |  |  |  | 8.56 mL/min/kg | 63.84 mL/min/kg | specific interaction | no significant affinity | 0.98 | 2.70% | 2.85%
